Residue numbers refer to the chain shown, from its start. Read-outs that look alike come from different tables or passages of the source. Blank lines part the entries; values can stand above or below the compound they belong to.
Key:
[1] = test system: mOtop1 channel; details: read-out: EC50, activating Otop1 currents; neutral and acidic conditions; cited from earlier work
[2] = test system: Otop1 channel; details: cited from earlier work
[3] = test system: HEK293 cells expressing merely pHmScarlet-mTurquise2; test: live cell intracellular pH imaging; format: cell-based; details: pH 5.0; nontransfected cells
How it was run: (§1)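 HEK293 cells were electroporated (180 V, 25 ms) with pHmScarlet-mTurquise2, with or without mOtop1, and imaged 24 h later. Cells sat in pH 7.4 solution (mM: 140 KCl, 10 NaCl, 1 MgCl2, 20 HEPES), then were shifted to pH 8.5 (Tris), 6.0 (MES) or 5.0 (HomoPIPES). Test compound was 10 μM in the stimulus solution, with acetic acid pH 5.0 as positive control. FpHmScarlet/FmTurquise2 ratio read every 2 s.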

[4] = molecular target: T1, mOtop1 channels co-expressed in HEK293 cells (Mus musculus, UniProt Q80VM9); test: live cell intracellular pH imaging; format: cell-based; details: pH 5.0; mOtop1 transfected cells
T1 sequence (Q80VM9 1-600): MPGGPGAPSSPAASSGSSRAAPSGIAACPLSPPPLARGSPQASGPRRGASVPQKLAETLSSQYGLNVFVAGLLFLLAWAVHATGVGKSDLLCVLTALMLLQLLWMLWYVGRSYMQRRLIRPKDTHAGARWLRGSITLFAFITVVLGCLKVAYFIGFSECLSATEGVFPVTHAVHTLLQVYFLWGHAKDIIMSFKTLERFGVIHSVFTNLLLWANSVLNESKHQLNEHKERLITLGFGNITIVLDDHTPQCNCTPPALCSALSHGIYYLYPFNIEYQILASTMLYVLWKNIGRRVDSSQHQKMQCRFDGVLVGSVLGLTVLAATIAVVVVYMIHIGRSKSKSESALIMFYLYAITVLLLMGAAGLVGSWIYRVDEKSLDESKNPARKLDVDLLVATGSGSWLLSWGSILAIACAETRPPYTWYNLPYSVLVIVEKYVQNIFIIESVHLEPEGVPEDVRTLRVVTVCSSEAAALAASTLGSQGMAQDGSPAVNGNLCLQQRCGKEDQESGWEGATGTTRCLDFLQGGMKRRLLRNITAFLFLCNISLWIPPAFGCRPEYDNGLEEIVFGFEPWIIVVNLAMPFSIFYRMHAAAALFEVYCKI
How it was run: as §1

[5] = molecular target: T2, mOtop1/R554A (Mus musculus, UniProt Q80VM9, R554A); test: patch-clamp, mOtop1 mutant; format: cell-based; details: 1 mM Zn2+
T2 sequence (Q80VM9 1-600 R554A): T1 sequence (Q80VM9 1-600) with R554A

[6] = molecular target: T3, mouse Otop1 (mOtop1) channels (Mus musculus, UniProt Q80VM9); format: cell-based; details: read-out: IC50, inhibition of mOtop1 currents, n = 5-6
T3 sequence (Q80VM9 1-600): T1 sequence (Q80VM9 1-600)

SMILES: Cc1ccc(C(C)C)cc1O [carvacrol]
- EC50 [1]: ~700 µM

SMILES: Nc1c(S(=O)(=O)O)cc(Nc2ccc(Nc3nc(Cl)nc(Nc4ccccc4S(=O)(=O)O)n3)c(S(=O)(=O)O)c2)c2c1C(=O)c1ccccc1C2=O [Cibacron Blue 3G-A]
- action on Otop1 [2]: moderate antagonist

- pHi change, positive control [4]: triggered dramatical pHi dropdown
SMILES: CC(=O)O [acetic acid, reference compound]
- pHi change, positive control [3]: triggered dramatical pHi dropdown

- effect on mOtop1/R554A currents [5]: significantly inhibited
- IC50 ([6]; currents activated by pH 5.5 alone): 72 ± 9 µM
- IC50 ([6]; currents activated by pH 5.5 with 10 μM MFaN): 58 ± 13 µM
SMILES: [Zn+2] [Zn^2+]
